Common to all, as to assay type: functional, cell-based
The subject of one experiment is MV4-11. The experiment in a line: Antiproliferative activity against human MV411 cells after 72 hrs by MTT assay. As to conditions: for IC50: MV4-11, 72 h. A digest of the protocol:
(§1)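 Human tumour lines HGC-27 (stomach), A-549 (lung), HeLa (cervical) and MV4-11 (leukemia) tested in a standard MTT assay, with taxol as positive control. Each assay repeated more than three times. IC50 calculated by the Reed and Muench method, reported as mean ± SD.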
For orientation: Tetrazolium assays rely on reduction of a dye to a coloured formazan, in cell work by metabolically active cells.

The subject of another experiment is HeLa. Description: Antiproliferative activity against human HeLa cells after 72 hrs by MTT assay. A digest of the protocol: as §1
The test system of another experiment is A549. Description: Antiproliferative activity against human A549 cells after 72 hrs by MTT assay. As to conditions: for IC50: A549, 72 h. A digest of the protocol:
as §1

The next experiment concerns HGC-27. The experiment in a line: Antiproliferative activity against human HGC27 cells after 72 hrs by MTT assay. As to conditions: for IC50: HGC-27, 72 h. In a few lines:
as §1

The source made the active and inactive calls. The calls are words filed in the database; no cut-off is given here.

Take `C=C1[C@H]2[C@@H](/C(=C/C)C(=O)[C@H]2OC(=O)C(C)CC)[C@H]([C@@]2(C)CO2)[C@@H](OC(=O)/C(C)=C\C)[C@H]1OC(=O)/C=C(\C)CC` (stereo partly drawn): the result with MV4-11, in the experiment on HeLa, in the experiment with A549 and in the experiment with HGC-27 was inactive.

Take `C=C(C)[C@@H]1C[C@@]2(C)C(=CC1=O)CC[C@@H](OC(=O)CC(C)CC)[C@@H]2C` (stereo partly drawn): the IC50 was found to be 1100 nM with MV4-11, 3300 nM with HeLa, 6600 nM in the experiment with A549 and 3600 nM in the experiment with HGC-27.

For the molecule `C=C(C(CC=C(C)C)OC(=O)/C(C)=C\C)[C@@H]1C[C@H](Cl)[C@](C)(O)C(=O)[C@H]1OC(C)=O` (stereo partly drawn), the outcome in the experiment on MV4-11, in the experiment on HeLa, with A549 and in the experiment on HGC-27 was inactive.

Turning to `C=C(C(CC=C(C)C)OC(=O)/C(C)=C\C)[C@@H]1[C@@H](O)[C@@H](OC(=O)/C(C)=C\C)[C@](C)(O)C(=O)[C@H]1OC(C)=O` (stereo partly drawn), the result with MV4-11, with HeLa, with A549 and in the experiment with HGC-27 was inactive.

`C=C(C(CC=C(C)C)OC(=O)/C(C)=C\C)[C@@H]1C(=O)C(OC(C)=O)=C(C)[C@H](O)[C@H]1OC(=O)/C(C)=C\C` (stereo partly drawn): the IC50 in the experiment with MV4-11 turned out to be 2900 nM; with HeLa, 6300 nM; in the experiment with A549, 9800 nM; with HGC-27, 2200 nM.

With `CC(=O)O[C@H]1C(=O)[C@@]2(C)[C@H]([C@H](OC(=O)c3ccccc3)[C@]3(O)C[C@H](OC(=O)[C@H](O)[C@@H](NC(=O)c4ccccc4)c4ccccc4)C(C)=C1C3(C)C)[C@]1(OC(C)=O)CO[C@@H]1C[C@@H]2O` [PACLITAXEL], the IC50 was 17 nM in the experiment on MV4-11, 46 nM in the experiment with HeLa, 51 nM with A549 and 28 nM in the experiment on HGC-27.

`C=C1CO[C@H]2C[C@@H]1Cc1c2ccc(O)c1C`: the outcome in the experiment on MV4-11, with HeLa, in the experiment on A549 and with HGC-27 was inactive.

The term IC50 denotes the point on the concentration scale where inhibition reaches its midpoint. A higher IC50 goes with lower potency.

The values above are taken from ChEMBL document CHEMBL4196208, “Antiproliferative Sesquiterpenoids from Ligularia rumicifolia with Diverse Skeletons” (J Nat Prod, 2018).
